Results from publication PMC6448791 (Journal of natural products, 2017).
Where “and” joins values, the source holds several entries; their conditions need not be identical. Equal values may be shown once. Read-outs that look alike come from different tables or passages of the source.

Key:
[1] = system: rabbit erythrocytes; assay: Hemolytic assay; type: cell-based; details: for HD50 (concentration inducing 50% of erythrocyte hemolysis): 37 °C, 60 min, PBS pH 7.4; for fold lower hemolytic toxicity than 1: HD50 relative to compound 1, rabbit erythrocytes
[2] = system: BGC-823 (gastric carcinoma); assay: MTT cytotoxicity assay, BGC-823; type: cell-based, human
In short: (§1)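 Cells kept in RPMI-1640 with 10% FBS, penicillin and streptomycin at 37 °C under 5% CO2. Seeded at 5 × 10^4 cells/mL and pre-incubated 24 h. Exposed to test compound at preset concentrations for 48 h. MTT (0.5 mg/mL) added for 4 h, formazan dissolved in DMSO, A490 read. Inhibition % = (ODc − ODt)/ODc × 100. Cisplatin as positive control.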

[3] = system: SMMC-771 (hepatocellular carcinoma); assay: MTT cytotoxicity assay, SMMC-7721; type: cell-based, human
In short: as §1

[4] = system: PARP, pro-caspase-3, pro-caspase-9, pro-caspase-8; assay: Western blot of apoptosis-related proteins; type: cell-based
In short: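 A549 cells treated with test compound for 24 h beside untreated control. Lysed in 100 mM Tris-Cl pH 6.8, 4% SDS, 20% glycerol, 200 mM β-mercaptoethanol, 1 mM PMSF plus aprotinin, then spun 12000g for 15 min at 4 °C. Protein measured by BCA, run on 10–15% SDS-PAGE and moved to PVDF. Primary antibodies overnight at 4 °C, HRP secondary, ECL detection; lamin A probed.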

[5] = system: all five tested human cancer cell lines; assay: SRB cytotoxicity, all five tested human cancer cell lines; type: cell-based; details: read-out: IC50 against all five tested human cancer cell lines
In short: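 ATCC-sourced lines grown in RPMI-1640 with 10% FBS at 37 °C, 5% CO2. Seeded at 3–5 × 10^3 cells/well in medium already containing graded test compound, then 72 h exposure. Fixed with cold 50% TCA for 30 min, stained with 0.04% SRB for 30 min, bound dye taken up in 10 mM Tris base, A515 read.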

[6] = system: A549 human lung cancer cell line; assay: SRB cytotoxicity assay, A549; type: cell-based
[7] = system: erythrocytes; details: cited from earlier work
[8] = Homo sapiens, BGC-823, read-out: IC50 BGC-823
[9] = Homo sapiens, SMMC-7721, read-out: IC50 SMMC-771
[10] = 24 h treatment, compared to controls
[11] = as the concentration of 14 increased

C[C@@H]1O[C@@H](O[C@H]2[C@H](O[C@H]3CC[C@@]4(C)[C@@H](CC[C@]5(C)[C@@H]4C(=O)C=C4[C@@H]6CC(C)(C)CC[C@]6(C(=O)O)CC[C@]45C)[C@]3(C)CO)OC[C@H](O[C@@H]3O[C@H](CO)[C@@H](O)[C@H](O)[C@H]3O)[C@@H]2O)[C@H](O)[C@H](O)[C@H]1O [compound 4, 3β,23-Dihydroxy-11-oxo-olean-12-en-28-oic acid-3-O-α-L-rhamnopyranosyl-(1→2)-[β-D-gluco-pyranosyl-(1→4)]-α-L-arabinopyranoside]
HD50 (concentration inducing 50% of erythrocyte hemolysis) ([1]; rabbit erythrocytes): 239 µM and 239 ± 22.2 µM
IC50 [2, 8]: > 10 µM
IC50 [3, 9]: > 10 µM

C[C@@H]1O[C@@H](O[C@H]2[C@H](O[C@H]3CC[C@@]4(C)[C@@H](CC[C@]5(C)[C@@H]4C(=O)C=C4[C@@H]6CC(C)(C)CC[C@]6(C(=O)NCC(=O)O)CC[C@]45C)[C@]3(C)CO)OC[C@H](O[C@@H]3O[C@H](CO)[C@@H](O)[C@H](O)[C@H]3O)[C@@H]2O)[C@H](O)[C@H](O)[C@H]1O [compound 7, 3β,23-Dihydroxy-11-oxo-olean-12-en-28-(glycine)oic acid-3-O-α-L-rhamnopyranosyl-(1→2)-[β-D-glucopyranosyl-(1→4)]-α-L-arabinopyranoside]
HD50 (concentration inducing 50% of erythrocyte hemolysis) ([1]; rabbit erythrocytes): 290−308 μM and 290 ± 27.0 μM
IC50 [2, 8]: > 10 µM
IC50 [3, 9]: > 10 µM

C[C@@H]1O[C@@H](O[C@H]2[C@H](O[C@H]3CC[C@@]4(C)[C@@H](CC[C@]5(C)[C@@H]4CC(=O)[C@@H]4[C@@H]6CC(C)(C)CC[C@]6(C(=O)O)CC[C@]45C)[C@]3(C)CO)OC[C@H](O[C@@H]3O[C@H](CO)[C@@H](O)[C@H](O)[C@H]3O)[C@@H]2O)[C@H](O)[C@H](O)[C@H]1O [compound 9, 3β,23-Dihydroxy-12-oxo-olean-28-oic acid-3-O-a-L-rhamnopyranosyl-(1→2)-[β-D-glucopyranosyl-(1→4)]-a-L-arabinopyranoside]
fold lower hemolytic toxicity than 1 [1]: at least 10 fold
HD50 (concentration inducing 50% of erythrocyte hemolysis) ([1]; rabbit erythrocytes): 73.1 µM and 73.1 ± 9.0 µM
IC50 [2, 8]: > 10 µM
IC50 [3, 9]: > 10 µM

C[C@@H]1O[C@@H](O[C@H]2[C@H](O[C@H]3CC[C@@]4(C)[C@@H](CC[C@]5(C)[C@@H]4CC(=O)[C@]46OC(=O)[C@@]7(CCC(C)(C)C[C@H]74)CC[C@@]56C)[C@]3(C)CO)OC[C@H](O[C@@H]3O[C@H](CO)[C@@H](O)[C@H](O)[C@H]3O)[C@@H]2O)[C@H](O)[C@H](O)[C@H]1O [compound 10, 3β,23-Dihydroxy-12-oxo-olean-28-oic acid-28,13β-lactone-3-O-α-L-rhamnopyranosyl-(1→2)-[β-D-glucopyranosyl-(1→4)]-α-L-arabinopyranoside]
fold lower hemolytic toxicity than 1 [1]: ~50 fold
HD50 (concentration inducing 50% of erythrocyte hemolysis) ([1]; rabbit erythrocytes): 290 μM and 290−308 μM and 290 ± 25.5 μM
IC50 [2, 8]: > 10 µM
IC50 [3, 9]: > 10 µM

C[C@@H]1O[C@@H](O[C@H]2[C@H](O[C@H]3CC[C@@]4(C)[C@@H](CC[C@]5(C)[C@@H]4C[C@H](O)[C@]46OC(=O)[C@@]7(CCC(C)(C)C[C@H]74)CC[C@]65C)[C@]3(C)CO)OC[C@H](O[C@@H]3O[C@H](CO)[C@@H](O)[C@H](O)[C@H]3O)[C@@H]2O)[C@H](O)[C@H](O)[C@H]1O [compound 11, 33β,12α,23-Trihydroxyolean-28-oic acid 28,13β-lactone-3-O-α-3L3-rhamnopyranosyl-(1→32)-[β-3D3-glucopyranosyl-(1→34)]-α-3L3-arabinopyranoside]
fold lower hemolytic toxicity than 1 [1]: ~50 fold
HD50 (concentration inducing 50% of erythrocyte hemolysis) ([1]; rabbit erythrocytes): 308 μM and 290−308 μM and 308 ± 24.2 μM
IC50 [2, 8]: > 10 µM
IC50 [3, 9]: > 10 µM

CC(=O)OC[C@@]1(C)[C@@H]2CC[C@]3(C)[C@H](CC=C4[C@@H]5CC(C)(C)CC[C@]5(C(=O)O)CC[C@]43C)[C@@]2(C)CC[C@@H]1OC(C)=O [compound 12, 3β,23-Diacetoxyolean-12-en-28-oic acid]
HD50 (concentration inducing 50% of erythrocyte hemolysis) ([1]; rabbit erythrocytes): >500 µM

CCOC(=O)CNC(=O)[C@]12CCC(C)(C)C[C@H]1C1=CC[C@@H]3[C@@]4(C)CC[C@H](OC(C)=O)[C@@](C)(COC(C)=O)[C@@H]4CC[C@@]3(C)[C@]1(C)CC2 [compound 13, 3β,23-Diacetoxyolean-12-en-N-[glycineethyl ester]-28-formamide]
HD50 (concentration inducing 50% of erythrocyte hemolysis) ([1]; rabbit erythrocytes): >500 µM

CCOC(=O)CCCNC(=O)[C@]12CCC(C)(C)C[C@H]1C1=CC[C@@H]3[C@@]4(C)CC[C@H](OC(C)=O)[C@@](C)(COC(C)=O)[C@@H]4CC[C@@]3(C)[C@]1(C)CC2 [compound 14, 3β,23-Diacetoxyolean-12-en-N-[4-aminobutanoic acid ethyl ester]-28-formamide]
expression of pro-caspase-3 [4, 10]: decreased
expression of pro-caspase-8 [4, 10]: decreased
expression of pro-caspase-9 [4, 10]: decreased
expression of PARP [4, 11]: decreased
expression of cleaved PARP [4, 11]: increased
IC50 [5]: 2.8 to 8.6 µM
HD50 (concentration inducing 50% of erythrocyte hemolysis) ([1]; rabbit erythrocytes): >500 µM

CCOC(=O)CCCCCNC(=O)[C@]12CCC(C)(C)C[C@H]1C1=CC[C@@H]3[C@@]4(C)CC[C@H](OC(C)=O)[C@@](C)(COC(C)=O)[C@@H]4CC[C@@]3(C)[C@]1(C)CC2 [compound 15, 3β,23-Diacetoxyolean-12-en-N-[6-aminocaproic acid ethyl ester]-28-formamide]
HD50 (concentration inducing 50% of erythrocyte hemolysis) ([1]; rabbit erythrocytes): >500 µM

CC1(C)CC[C@]2(C(=O)NCC(=O)O)CC[C@]3(C)C(=CC[C@@H]4[C@@]5(C)CC[C@H](O)[C@@](C)(CO)[C@@H]5CC[C@]43C)[C@@H]2C1 [compound 16, 3β,23-Dihydroxyolean-12-en-28-(glycine)oic acid amide]
HD50 (concentration inducing 50% of erythrocyte hemolysis) ([1]; rabbit erythrocytes): >500 µM

CC1(C)CC[C@]2(C(=O)NCCCC(=O)O)CC[C@]3(C)C(=CC[C@@H]4[C@@]5(C)CC[C@H](O)[C@@](C)(CO)[C@@H]5CC[C@]43C)[C@@H]2C1 [compound 17, 3β,23-Dihydroxyolean-12-en-28-(4-aminobutanoic acid)oic acid amide]
HD50 (concentration inducing 50% of erythrocyte hemolysis) ([1]; rabbit erythrocytes): >500 µM

CC1(C)CC[C@]2(C(=O)NCCCCCC(=O)O)CC[C@]3(C)C(=CC[C@@H]4[C@@]5(C)CC[C@H](O)[C@@](C)(CO)[C@@H]5CC[C@]43C)[C@@H]2C1 [compound 18, 3β,23-Dihydroxyolean-12-en-28-(6-aminocaproic acid)oic acid amide]
HD50 (concentration inducing 50% of erythrocyte hemolysis) ([1]; rabbit erythrocytes): >500 µM

CC1(C)CC[C@]2(C(=O)O)CC[C@]3(C)C(=CC[C@@H]4[C@@]5(C)CC[C@H](O)[C@@](C)(CO)[C@@H]5CC[C@]43C)[C@@H]2C1 [hederagenin, reference compound]
cytotoxicity toward A549 cancer cells (in words) [6]: inactive
hemolytic toxicity (in words) ([1]; rabbit erythrocytes): low hemolytic toxicity
HD50 (concentration inducing 50% of erythrocyte hemolysis) ([1]; rabbit erythrocytes): >200 µM

hederagenin 3-O-α-L-rhamnopyr-anosyl-(1→2)-[β-D-glucopyranosyl-(1→4)]-α-L-arabinopyrano-side [compound 1]
HD50 (concentration inducing 50% of erythrocyte hemolysis) ([1]; rabbit erythrocytes): 6.3 µM and 6.3 ± 0.58 µM
IC50 ([2]; read-out: IC50 BGC-823, MTT assay): 7.2 µM
HD50 (hemolytic toxicity) [7]: 6.3 µM
IC50 ([3]; read-out: IC50 SMMC-771, MTT assay): 4.4 µM
